Data set [1] in a line: Estimation of membrane permeability by migration behavior in micellar media. It counts as ADME. The method, boiled down:
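Capillary electrophoresis in MEKC mode on untreated fused-silica capillaries (50 µm i.d., 26.5 cm effective length), 300 V/cm, capillary at 37.0 ± 0.1 °C for log k′. Micellar electrolyte: 100 mM sodium cholate in sodium phosphate buffer pH 7.4, I = 0.05. Rinses with 0.1 M NaOH, water, then electrolyte before each run. Hydrodynamic injection at 20 mbar for 5 s. Read-out: log k′.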

Data set [2] can be described thus: Estimation of membrane permeability. Format: ADME.
A further data set addresses Prothrombin (Homo sapiens, UniProt P00734). The data set is described as follows: Inhibitory activity against thrombin.
A further data set addresses T1, Serine protease 1 (Bos taurus, UniProt P00760).
T1 sequence (P00760 whole entry): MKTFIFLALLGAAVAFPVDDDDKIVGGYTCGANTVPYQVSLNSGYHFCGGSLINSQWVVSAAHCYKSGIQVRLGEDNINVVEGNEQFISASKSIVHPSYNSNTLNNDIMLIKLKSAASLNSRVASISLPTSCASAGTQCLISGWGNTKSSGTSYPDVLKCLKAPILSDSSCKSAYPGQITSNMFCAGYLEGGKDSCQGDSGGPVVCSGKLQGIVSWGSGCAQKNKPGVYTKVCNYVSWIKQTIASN
Kind of data set: Inhibitory activity against bovine Trypsin. In a few lines:
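Bovine trypsin at 0.25 mg/L final in 0.05 mol/L Tris-HCl pH 8.2 (20 °C) with 20 mM CaCl₂. Inhibitor at seven assay levels of […], preincubated 5 min with enzyme at 37 °C. S-2222 chromogenic substrate at assay levels of 15, 25 and 50 µM. A405 read every 10 s for 110 s. Ki obtained by linear regression.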

Structures are written as SMILES.

As to `Cc1cccc(S(=O)(=O)Oc2cccc(OCCc3ccc(CN)cc3)c2)c1`, the “CE logK'” value in data set [1] is 0.89. In data set [2], the pKa (in general, the negative logarithm of the acid dissociation constant) was 9.4. Also, the concentration for half-maximal inhibition (IC50) (usually the concentration at which inhibition is half-maximal) against Prothrombin was 58900 nM.

With `CCc1cc(OCCc2ccc(CN)c(O)c2)cc(OS(=O)(=O)c2cccc(Cl)c2Cl)c1`, the “CE logK'” value in data set [1] is 1.08. Besides, in data set [2], the pKa was 8.3. It took 11200 nM to reach half-maximal inhibition at Prothrombin (IC50).

`COc1ccc(C)cc1S(=O)(=O)Oc1cccc(OCCc2ccccc2)c1`: the “CE logK'” value in data set [1] was 1.4.

Turning to `Cc1cc(OCCc2ccc(CN)c(O)c2)cc(OS(=O)(=O)c2cc(Cl)ccc2Cl)c1`, the “CE logK'” value in data set [1] is listed as 0.98. In addition, the pKa in data set [2] was 8.6. This compound showed an IC50 against Prothrombin of 933 nM.

`CCc1cc(OCCc2ccc(CN)cc2)cc(OS(=O)(=O)c2cc(C)ccc2OC)c1`: the affinity on Serine protease 1, expressed as Ki, was 6170 nM. The “CE logK'” value in data set [1] is given as 0.87. Besides, the pKa in data set [2] is 9.3.

Regarding `Cc1cc(OCCc2ccccc2)cc(OS(=O)(=O)c2ccccc2)c1`, in data set [1], the “CE logK'” value is listed as 1.51.

For the compound `Cc1cc(OCCc2ccc(C(=N)N)c(O)c2)cc(OS(=O)(=O)c2cccc(C)c2)c1`, the inhibitory constant (Ki) (usually the equilibrium dissociation constant of an inhibitor or competing ligand from its target) on Serine protease 1 was 32400 nM. In addition, in data set [1], the “CE logK'” value was 1.16. In addition, the pKa in data set [2] was 6.3. The same compound had a 50% inhibitory concentration (IC50) against Prothrombin of 135 nM.

For the compound `CCc1cc(OCCc2ccccc2)cc(OS(=O)(=O)c2cc(Cl)ccc2Cl)c1`, the “CE logK'” value in data set [1] is recorded as 1.85.

As for `O=S(=O)(Oc1cccc(OCCc2cccc(O)c2)c1)c1cccc(Cl)c1Cl`, the “CE logK'” value in data set [1] is 1.41.

`Cc1cc(OCCc2ccc(CN)cc2)cc(OS(=O)(=O)c2cccc(Cl)c2Cl)c1`: the “CE logK'” value in data set [1] was 0.97. For the same compound, in data set [2], the pKa was 9. The compound further had an IC50 against Prothrombin of 1230 nM.

Consider `CCc1cc(OCCc2cccc(O)c2)cc(OS(=O)(=O)c2cc(C)ccc2OC)c1`, for which the “CE logK'” value in data set [1] is recorded as 1.3.

As for `CCc1cc(OCCc2ccc(C(=N)N)c(O)c2)cc(OS(=O)(=O)c2cc(Cl)cc(Cl)c2OC)c1`, the “CE logK'” value in data set [1] is listed as 1.27. In data set [2], the pKa is 6.3.

On Serine protease 1, `COc1ccc(C)cc1S(=O)(=O)Oc1cccc(OCCc2ccc(C(=N)N)c(O)c2)c1` showed a Ki of 28200 nM. Moreover, the “CE logK'” value in data set [1] is reported as 1.08. For the same compound, the pKa in data set [2] is 6.2. Besides, inhibition against Prothrombin was half-maximal at 575 nM (IC50).

As to `CCc1cc(OCCc2ccc(C(=N)N)cc2)cc(OS(=O)(=O)c2ccccc2)c1`, in data set [1], the “CE logK'” value is given as 0.88. Besides, in data set [2], the pKa was 10.9. This compound also had an IC50 against Prothrombin of 25.1 nM.

On Serine protease 1, `COc1c(Cl)cc(Cl)cc1S(=O)(=O)Oc1cccc(OCCc2ccc(C(=N)N)cc2)c1` gave a Ki of 263 nM. In data set [1], the “CE logK'” value was 0.96. Also, the pKa in data set [2] was 10.5. This compound also showed an IC50 against Prothrombin of 56.2 nM.

As for `NCc1ccc(CCOc2cccc(OS(=O)(=O)c3ccccc3)c2)cc1O`, in data set [1], the “CE logK'” value was 0.85. Moreover, the pKa in data set [2] is 8.3. On Prothrombin, this compound gave an IC50 of 10700 nM.

Consider `CCc1cc(OCCc2cccc(O)c2)cc(OS(=O)(=O)c2ccccc2)c1`, for which, in data set [1], the “CE logK'” value is 1.42.

For the compound `COc1c(Cl)cc(Cl)cc1S(=O)(=O)Oc1cc(C)cc(OCCc2cccc(O)c2)c1`, the “CE logK'” value in data set [1] is reported as 1.57.

Values taken from ChEMBL document CHEMBL1134416, “Statistical molecular design, parallel synthesis, and biological evaluation of a library of thrombin inhibitors” (J Med Chem, 2001).
